In ChEMBL document CHEMBL3097989, “Antimicrobial activity of de novo designed cationic peptides against multi-resistant clinical isolates” (Eur J Med Chem, 2014):
Where a SMILES comes first, the peptide text is derived from it.

Assays:
Type in all cases: functional
Escherichia coli [1] = assay: Antibacterial activity against Escherichia coli ATCC 25922 by microdilution test
Summary of the method: (§1)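 MIC by standard broth microdilution following CLSI recommendations, in Mueller Hinton broth supplemented with Ca²⁺ (20-25mg/L) and Mg²⁺ (10-12.5mg/L); peptides tested against a panel of multi-resistant clinical isolates plus ATCC reference strains.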

Enterococcus gallinarum = assay: Antibacterial activity against Enterococcus gallinarum M2723 clinical isolate expressing vanC1 and vanA gene by microdilution test; summary of the method: as §1
Pseudomonas aeruginosa [2] = assay: Antibacterial activity against Pseudomonas aeruginosa M13513 clinical isolate expressing blaKPC-2 gene by microdilution test; summary of the method: as §1
Enterococcus faecalis [3] = assay: Antibacterial activity against Enterococcus faecalis M6983 clinical isolate expressing vanA gene by microdilution test; summary of the method: as §1
Escherichia coli [4] = assay: Antibacterial activity against Escherichia coli PLCA1 clinical isolate expressing blaCTX-M-2 and blaTEM-1 gene by microdilution test; summary of the method: as §1
Klebsiella pneumoniae [5] = assay: Antibacterial activity against Klebsiella pneumoniae PFAV3 by microdilution test; summary of the method: as §1
Acinetobacter sp. [6] = assay: Antibacterial activity against Acinetobacter sp. M5949 clinical isolate expressing blaOXA-23 and blaOXA-GVI gene by microdilution test; summary of the method: as §1
Pseudomonas aeruginosa [7] = assay: Antibacterial activity against Pseudomonas aeruginosa M7723 clinical isolate expressing blaKPC-2 gene by microdilution test
Summary of the method: (§2)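 MIC by standard broth microdilution following CLSI recommendations, in Mueller Hinton broth supplemented with Ca²⁺ (20-25 mg/L) and Mg²⁺ (10-12.5 mg/L); ATCC reference strains included in the panel.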

[8] = tested on: Staphylococcus epidermidis; assay: Antibacterial activity against Staphylococcus epidermidis M2931 by microdilution test; summary of the method: as §2
Escherichia coli [9] = assay: Antibacterial activity against Escherichia coli M9209 clinical isolate expressing blaKPC-2 gene by microdilution test; summary of the method: as §1
Pseudomonas aeruginosa [10] = assay: Antibacterial activity against Pseudomonas aeruginosa M5470 by microdilution test; summary of the method: as §2
Pseudomonas aeruginosa [11] = assay: Antibacterial activity against Pseudomonas aeruginosa M7712 clinical isolate expressing blaSPM gene by microdilution test; summary of the method: as §2
Pseudomonas aeruginosa [12] = assay: Antibacterial activity against Pseudomonas aeruginosa M5109 clinical isolate expressing blaVIM and blaGES-1 gene by microdilution test; summary of the method: as §2
Enterococcus faecium = assay: Antibacterial activity against Enterococcus faecium M2481 clinical isolate expressing vanB gene by microdilution test; summary of the method: as §1
[13] = tested on: Staphylococcus epidermidis; assay: Antibacterial activity against Staphylococcus epidermidis M2923 by microdilution test; summary of the method: as §2
Staphylococcus cohnii = assay: Antibacterial activity against Staphylococcus cohnii M6767 clinical isolate expressing mecA gene by microdilution test; summary of the method: as §2
Staphylococcus aureus [14] = assay: Antibacterial activity against Staphylococcus aureus P33 clinical isolate expressing msrA gene by microdilution test; summary of the method: as §2
Pseudomonas aeruginosa [15] = assay: Antibacterial activity against Pseudomonas aeruginosa M7728 clinical isolate expressing blaIMP gene by microdilution test; summary of the method: as §2
Staphylococcus aureus [16] = assay: Antibacterial activity against Staphylococcus aureus M6820 clinical isolate expressing mecA gene by microdilution test; summary of the method: as §2
[17] = tested on: Staphylococcus haemolyticus; assay: Antibacterial activity against Staphylococcus haemolyticus M2976 clinical isolate expressing mecA gene by microdilution test; summary of the method: as §2
Klebsiella pneumoniae [18] = assay: Antibacterial activity against Klebsiella pneumoniae M9140 clinical isolate expressing blaCIT gene by microdilution test; summary of the method: as §1
Escherichia coli [19] = assay: Antibacterial activity against Escherichia coli PCOS15 clinical isolate expressing blaPER-2 and blaTEM-1 gene by microdilution test; summary of the method: as §1
Escherichia coli [20] = assay: Antibacterial activity against Escherichia coli M9884 by microdilution test; summary of the method: as §1
Staphylococcus aureus [21] = assay: Antibacterial activity against Staphylococcus aureus P204 clinical isolate expressing ermA gene by microdilution test; summary of the method: as §2
Acinetobacter sp. [22] = assay: Antibacterial activity against Acinetobacter sp. M13523 clinical isolate expressing blaOXA-51 gene by microdilution test; summary of the method: as §1
Acinetobacter sp. [23] = assay: Antibacterial activity against Acinetobacter sp. M5282 clinical isolate expressing blaOXA-51 gene by microdilution test; summary of the method: as §1
Pseudomonas aeruginosa [24] = assay: Antibacterial activity against Pseudomonas aeruginosa M11005 clinical isolate expressing blaKPC-2 gene by microdilution test; summary of the method: as §1
Enterococcus faecalis [25] = assay: Antibacterial activity against Enterococcus faecalis M6534 clinical isolate expressing vanB gene by microdilution test; summary of the method: as §1
[26] = tested on: Staphylococcus epidermidis; assay: Antibacterial activity against Staphylococcus epidermidis M2919 clinical isolate expressing mecA gene by microdilution test; summary of the method: as §2
Pseudomonas aeruginosa [27] = assay: Antibacterial activity against Pseudomonas aeruginosa PCOS12 by microdilution test; summary of the method: as §2
Enterococcus faecalis [28] = assay: Antibacterial activity against Enterococcus faecalis ATCC 29212 by microdilution test; summary of the method: as §1
[29] = tested on: Staphylococcus saprophyticus; assay: Antibacterial activity against Staphylococcus saprophyticus M4070 clinical isolate expressing mecA gene by microdilution test; summary of the method: as §2
Staphylococcus aureus [30] = assay: Antibacterial activity against Staphylococcus aureus M6276 clinical isolate expressing ermA and lnuA gene by microdilution test; summary of the method: as §2
Staphylococcus aureus [31] = assay: Antibacterial activity against Staphylococcus aureus M6794 clinical isolate expressing mecA gene by microdilution test; summary of the method: as §2
Klebsiella pneumoniae [32] = assay: Antibacterial activity against Klebsiella pneumoniae M9491 clinical isolate expressing blaMOX gene by microdilution test; summary of the method: as §1
Pseudomonas aeruginosa [33] = assay: Antibacterial activity against Pseudomonas aeruginosa ATCC 27853 by microdilution test; summary of the method: as §1

| MIC90 (Escherichia coli [1]) [µg/mL] | MIC90 (Enterococcus gallinarum) [µg/mL] | MIC90 (Pseudomonas aeruginosa [2]) [µg/mL] | MIC90 (Enterococcus faecalis [3]) [µg/mL] | MIC90 (Escherichia coli [4]) [µg/mL] | MIC90 (Klebsiella pneumoniae [5]) [µg/mL] | MIC90 (Acinetobacter sp. [6]) [µg/mL] | MIC90 (Pseudomonas aeruginosa [7]) [µg/mL] | MIC90 [8] [µg/mL] | MIC90 (Escherichia coli [9]) [µg/mL] | MIC90 (Pseudomonas aeruginosa [10]) [µg/mL] | MIC90 (Pseudomonas aeruginosa [11]) [µg/mL] | MIC90 (Pseudomonas aeruginosa [12]) [µg/mL] | MIC90 (Enterococcus faecium) [µg/mL] | MIC90 [13] [µg/mL] | MIC90 (Staphylococcus cohnii) [µg/mL] | MIC90 (Staphylococcus aureus [14]) [µg/mL] | MIC90 (Pseudomonas aeruginosa [15]) [µg/mL] | MIC90 (Staphylococcus aureus [16]) [µg/mL] | Compound | MIC90 [17] [µg/mL] | further results |
| --- | --- | --- | --- | --- | --- | --- | --- | --- | --- | --- | --- | --- | --- | --- | --- | --- | --- | --- | --- | --- | --- |
| 64 | 16 | 256 | 128 | 64 | 128 | 32 | 256 | 16 | 64 | 512 | 512 | 256 | 16 | 8 | 4 | 32 | 512 | 128 | CC[C@H](C)[C@H](N)C(=O)N[C@@H](CC(C)C)C(=O)N[C@@H](CCCNC(=N)N)C(=O)N[C@@H](Cc1c[nH]c2ccccc12)C(=O)N1CCC[C@H]1C(=O)N[C@@H](Cc1c[nH]c2ccccc12)C(=O)N[C@@H](Cc1c[nH]c2ccccc12)C(=O)N1CCC[C@H]1C(=O)N[C@@H](Cc1c[nH]c2ccccc12)C(=O)N[C@@H](CCCNC(=N)N)C(=O)N[C@@H](CCCNC(=N)N)C(=O)N[C@@H](CCCCN)C(N)=O.Cl.Cl.Cl.Cl.Cl [OMIGANAN PENTAHYDROCHLORIDE] (H-ILRWPWWPWRRK-NH2) | 4 | MIC90 (Klebsiella pneumoniae [18]): 64 µg/mL; MIC90 (Escherichia coli [19]): 64 µg/mL; MIC90 (Escherichia coli [20]): 64 µg/mL; MIC90 (Staphylococcus aureus [21]): 64 µg/mL; MIC90 (Acinetobacter sp. [22]): 32 µg/mL; MIC90 (Acinetobacter sp. [23]): 8 µg/mL; MIC90 (Pseudomonas aeruginosa [24]): 512 µg/mL; MIC90 (Enterococcus faecalis [25]): 256 µg/mL; MIC90 [26]: 8 µg/mL; MIC90 (Pseudomonas aeruginosa [27]): 512 µg/mL; MIC90 (Enterococcus faecalis [28]): 128 µg/mL; MIC90 [29]: 8 µg/mL; MIC90 (Staphylococcus aureus [30]): 32 µg/mL; MIC90 (Staphylococcus aureus [31]): 64 µg/mL; MIC90 (Klebsiella pneumoniae [32]): 128 µg/mL; MIC90 (Pseudomonas aeruginosa [33]): 256 µg/mL |
| 32 | 32 | 64 | 128 | 64 | 128 | 16 | 64 | 16 | 64 | 64 | 64 | 64 | 16 | 16 | 16 | 128 | 64 | 128 | H-GLLKKWLKKWKEFKRIVGY-NH2 | 8 | MIC90 (Klebsiella pneumoniae [18]): 32 µg/mL; MIC90 (Escherichia coli [19]): 64 µg/mL; MIC90 (Escherichia coli [20]): 32 µg/mL; MIC90 (Staphylococcus aureus [21]): 64 µg/mL; MIC90 (Acinetobacter sp. [22]): 4 µg/mL; MIC90 (Acinetobacter sp. [23]): 8 µg/mL; MIC90 (Pseudomonas aeruginosa [24]): 64 µg/mL; MIC90 (Enterococcus faecalis [25]): 256 µg/mL; MIC90 [26]: 16 µg/mL; MIC90 (Pseudomonas aeruginosa [27]): 64 µg/mL; MIC90 (Enterococcus faecalis [28]): 128 µg/mL; MIC90 [29]: 32 µg/mL; MIC90 (Staphylococcus aureus [30]): 128 µg/mL; MIC90 (Staphylococcus aureus [31]): 64 µg/mL; MIC90 (Klebsiella pneumoniae [32]): 64 µg/mL; MIC90 (Pseudomonas aeruginosa [33]): 64 µg/mL |
| 32 | 16 | 64 | 128 | 64 | 128 | 256 | 32 | 8 | 128 | 64 | 64 | 64 | 16 | 16 | 8 | 64 | 64 | 64 | H-RIVQRIKKWLLKWKKLGY-NH2 | 8 | MIC90 (Klebsiella pneumoniae [18]): 32 µg/mL; MIC90 (Escherichia coli [19]): 64 µg/mL; MIC90 (Escherichia coli [20]): 32 µg/mL; MIC90 (Staphylococcus aureus [21]): 32 µg/mL; MIC90 (Acinetobacter sp. [22]): 64 µg/mL; MIC90 (Acinetobacter sp. [23]): 64 µg/mL; MIC90 (Pseudomonas aeruginosa [24]): 128 µg/mL; MIC90 (Enterococcus faecalis [25]): 256 µg/mL; MIC90 [26]: 8 µg/mL; MIC90 (Pseudomonas aeruginosa [27]): 64 µg/mL; MIC90 (Enterococcus faecalis [28]): 128 µg/mL; MIC90 [29]: 8 µg/mL; MIC90 (Staphylococcus aureus [30]): 64 µg/mL; MIC90 (Staphylococcus aureus [31]): 64 µg/mL; MIC90 (Klebsiella pneumoniae [32]): 64 µg/mL; MIC90 (Pseudomonas aeruginosa [33]): 64 µg/mL |
| 128 | 32 | 32 | 64 | 128 | 1020 | 256 | 64 | 16 | 128 | 128 | 64 | 128 | 32 | 16 | 16 | 32 | 128 | 64 | H-WPKWWKWKRRWGRKKAKKRRG-NH2 | 16 | MIC90 (Klebsiella pneumoniae [18]): 1020 µg/mL; MIC90 (Escherichia coli [19]): 128 µg/mL; MIC90 (Escherichia coli [20]): 128 µg/mL; MIC90 (Staphylococcus aureus [21]): 64 µg/mL; MIC90 (Acinetobacter sp. [22]): 64 µg/mL; MIC90 (Acinetobacter sp. [23]): 64 µg/mL; MIC90 (Pseudomonas aeruginosa [24]): 64 µg/mL; MIC90 (Enterococcus faecalis [25]): 128 µg/mL; MIC90 [26]: 16 µg/mL; MIC90 (Pseudomonas aeruginosa [27]): 64 µg/mL; MIC90 (Enterococcus faecalis [28]): 64 µg/mL; MIC90 [29]: 16 µg/mL; MIC90 (Staphylococcus aureus [30]): 16 µg/mL; MIC90 (Staphylococcus aureus [31]): 32 µg/mL; MIC90 (Klebsiella pneumoniae [32]): 1020 µg/mL; MIC90 (Pseudomonas aeruginosa [33]): 64 µg/mL |
